Test results: ChEMBL document CHEMBL1133720, “Structural studies on bioactive compounds. 32. Oxidation of tyrphostin protein tyrosine kinase inhibitors with hypervalent iodine reagents” (J Med Chem, 2000)
Values belong to the molecule of their own block, whether it stands above or below them.

Tests used:
Cell line = experiment: Inhibition of proliferation in NCI panel of 60 human cell lines (Range is 20-80 uM); format: functional
[1] = biological target: Receptor tyrosine-protein kinase erbB-2; experiment: Inhibition of c-erbB2 receptor
MCF7 [2] = experiment: (§1) Inhibition of MCF-7 human breast tumor cell proliferation; format: functional, cell-based
Method in brief: (§2)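 Seven-day MTT assay at 250-300 cells/well in RPMI 1640 with 10% FCS. After a 24-h drug-free attachment at 37 °C/5% CO₂, drug was added at 1 nM-100 µM (final DMSO <0.25%). MTT was added at a final 400 µg/mL for 4 h, formazan was dissolved in DMSO-glycine (4:1) and absorbance read at 550 nm. IC50 is the mean of at least three experiments.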

MCF7 [3] = experiment: as §1; format: functional, cell-based; method in brief: as §2; remark: listed apart in the source
MCF7 [4] = experiment: Inhibition of TGF-alpha stimulated MCF-7 human breast tumor cell proliferation; format: functional, cell-based
Method in brief: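 MCF-7 cells, 5 × 10³/well, were plated in phenol red-free RPMI 1640 with 5% charcoal-stripped FCS and allowed to attach overnight. Growth factor (IGF-I, IGF-II or TGF-α, as the line names) was then added together with drug. Cells grew a further 7 days, and viable cells were counted by MTT. IC50 is the mean of at least three experiments.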

MCF7 [5] = experiment: Inhibition of MCF-7/adr human breast tumor cell proliferation; format: functional, cell-based; method in brief: as §2
MDA-MB-231 = experiment: Inhibition of MDA-231 human breast tumor cell proliferation; format: functional, cell-based
Method in brief: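 MTT assay, 7-day continuous drug exposure. Cells seeded at 250-300 cells/well in RPMI 1640 with 10% FCS and penicillin/streptomycin, attached over 24 h drug-free at 37 °C/5% CO2. Drug range 1 nM-100 µM from DMSO stocks, final DMSO <0.25%. MTT 400 µg/mL final for 4 h, formazan dissolved in DMSO-glycine, absorbance 550 nm. IC50 is the mean of at least three experiments.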

SK-BR-3 = experiment: Inhibition of SBBr3 human breast tumor cell proliferation; format: functional, cell-based; method in brief: as §2
T47D = experiment: Inhibition of T47D human breast tumor cell proliferation; format: functional, cell-based; method in brief: as §2
ZR-75-1 = experiment: Inhibition of ZR-75-1 human breast tumor cell proliferation; format: functional, cell-based; method in brief: as §2
MDA-MB-468 = experiment: Inhibition of MDA-468 human breast tumor cell proliferation; format: functional, cell-based; method in brief: as §2

Structure (SMILES): N#CC(C#N)=Cc1ccc(Oc2ccccc2)c(I)c1
GI50 (Cell line): 80 µM

Structure (SMILES): COC(=O)/C(C#N)=C/c1ccc(Oc2ccccc2)c(I)c1
GI50 (Cell line): 80 µM

Structure (SMILES): N#C/C(=C\c1ccc(Oc2ccccc2)c(I)c1)C(N)=O
GI50 (Cell line): 80 µM

IC50 [1]: 0.35 µM
Structure (SMILES): COc1cc(/C=C(\C#N)C(N)=O)cc(Sc2nc3ccccc3s2)c1O

Structure (SMILES): N#C/C(=C\c1ccc(Oc2ccccc2)c(I)c1)C(=O)NCCCc1ccccc1
GI50 (Cell line): 80 µM

Structure (SMILES): COc1cc(C=C(C#N)C#N)cc(-c2cc(C=C(C#N)C#N)cc(OC)c2O)c1O
GI50 (Cell line): 80 µM

Structure (SMILES): COc1cc(C(C)=O)cc(-c2cc(C(C)=O)cc(OC)c2O)c1O
GI50 (Cell line): 80 µM

Structure (SMILES): COc1cc(/C=C(\C#N)C(N)=O)cc(-c2cc(/C=C(\C#N)C(N)=O)cc(OC)c2O)c1O
GI50 (Cell line): 80 µM

IC50 (MCF7 [2]): 0.7 µM | IC50 (MCF7 [3]): 2.7 µM | IC50 (MCF7 [4]): 2.3 µM | IC50 (MCF7 [5]): 52.8 µM | IC50 (MDA-MB-231): 51 µM | IC50 (SK-BR-3): 0.5 µM | IC50 (T47D): 6 µM | IC50 (MDA-MB-468): 0.06 µM
Structure (SMILES): COc1cc(/C=C(\C#N)c2ccccn2)ccc1O
IC50 (ZR-75-1): 2.6 µM

Structure (SMILES): COc1cc(C=O)cc(-c2cc(C=O)cc(OC)c2O)c1O
GI50 (Cell line): 80 µM

Structure (SMILES): COC(=O)/C(C#N)=C/c1cc(OC)c(O)c(-c2cc(/C=C(\C#N)C(=O)OC)cc(OC)c2O)c1
GI50 (Cell line): 80 µM

Structure (SMILES): COC(=O)c1cc(OC)c(O)c(-c2cc(C(=O)OC)cc(OC)c2O)c1
GI50 (Cell line): 80 µM

IC50 (MCF7 [2]): 20 µM | IC50 (MCF7 [3]): 41.8 µM | IC50 (MCF7 [4]): 41 µM | IC50 (MCF7 [5]): 25.2 µM | IC50 (MDA-MB-231): 39.8 µM | IC50 (SK-BR-3): 6.5 µM | IC50 (T47D): 48.7 µM | IC50 (MDA-MB-468): 0.3 µM
Structure (SMILES): N#C/C(=C\c1ccc(Oc2ccccc2)c(I)c1)c1ccccn1
IC50 (ZR-75-1): 24.7 µM

Structure (SMILES): COc1cc(/C=C(\C#N)c2ccccn2)cc(-c2cc(/C=C(\C#N)c3ccccn3)cc(OC)c2O)c1O
GI50 (Cell line): 80 µM

Structure (SMILES): CCOc1cc(C=C(C#N)C#N)cc(-c2cc(C=C(C#N)C#N)cc(OCC)c2O)c1O
GI50 (Cell line): 80 µM

IC50 (MCF7 [2]): 15 µM | IC50 (MCF7 [3]): 73.8 µM | IC50 (MCF7 [4]): 67.7 µM | IC50 (MCF7 [5]): 51.2 µM | IC50 (MDA-MB-231): 40.3 µM | IC50 (SK-BR-3): 7.8 µM | IC50 (T47D): 36.3 µM | IC50 (MDA-MB-468): 0.45 µM
Structure (SMILES): N#C/C(=C\c1ccc(O)cc1)c1ccccn1
IC50 (ZR-75-1): 48.5 µM

Structure (SMILES): COC1=C2C[C@@H](C)C[C@H](OC)[C@H](O)[C@@H](C)/C=C(\C)[C@H](OC(N)=O)[C@@H](OC)/C=C\C=C(/C)C(=O)NC(=CC1=O)C2=O [GELDANAMYCIN]
GI50 (Cell line): 0.327 µM
